How the values were obtained:
Format in all cases: cell-based
[1] = molecular target: Mitogen-activated protein kinase 8 (Homo sapiens, UniProt P45983); assay: Inhibition of JNK1 Lys2 labeling site in human A-375 cells at 5 uM by KiNativ Profiling analysis relative to control
[2] = molecular target: Tyrosine-protein kinase Fyn (Homo sapiens) (UniProt P06241); assay: Inhibition of FYN ACT labeling site in human A-375 cells at 0.5 uM by KiNativ Profiling analysis relative to control
[3] = molecular target: T1, Aurora kinase A (Homo sapiens) (UniProt O14965); assay: Inhibition of AurA ATP Loop labeling site in human A-375 cells at 0.5 uM by KiNativ Profiling analysis relative to control
T1 sequence (whole entry): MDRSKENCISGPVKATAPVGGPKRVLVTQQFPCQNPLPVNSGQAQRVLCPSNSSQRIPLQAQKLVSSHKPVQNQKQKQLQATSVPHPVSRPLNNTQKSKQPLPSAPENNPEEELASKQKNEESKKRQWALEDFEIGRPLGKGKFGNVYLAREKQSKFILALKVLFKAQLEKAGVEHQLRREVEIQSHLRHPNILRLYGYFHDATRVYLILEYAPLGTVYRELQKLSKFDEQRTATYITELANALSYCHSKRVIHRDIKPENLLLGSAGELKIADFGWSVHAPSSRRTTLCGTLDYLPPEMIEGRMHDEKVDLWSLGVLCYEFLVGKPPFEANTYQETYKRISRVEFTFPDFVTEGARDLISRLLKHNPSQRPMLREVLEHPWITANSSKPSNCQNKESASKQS
In short: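 Live A375 melanoma cells were treated with compound at 5 or 0.5 μM, then lysed. The lysates were labeled with a lysine-reactive ATP or ADP-biotin probe. Kinase protection from probe labeling was measured by KiNativ.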

[4] = molecular target: T2, Tyrosine-protein kinase Fer (Homo sapiens, UniProt P16591); assay: Inhibition of FER Lys1 labeling site harbouring TSVAVKTCKEDLPQELKin human A-375 cells at 0.5 uM by KiNativ Profiling analysis relative to control
[5] = molecular target: Casein kinase II subunit alpha (Homo sapiens) (UniProt P68400); assay: Inhibition of CK2a1 Protein Kinase Domain in human A-375 cells at 0.05 uM by KiNativ Profiling analysis relative to control
[6] = molecular target: T2, Tyrosine-protein kinase Fer; assay: Inhibition of FER Lys1 labeling site harbouring TSVAVKTCKEDLPQELKin human A-375 cells at 0.05 uM by KiNativ Profiling analysis relative to control
[7] = molecular target: T3, Mitogen-activated protein kinase kinase kinase 3 (Homo sapiens) (UniProt Q99759); assay: Inhibition of MAP3K3 Lys1 labeling site in human A-375 cells at 0.05 uM by KiNativ Profiling analysis relative to control
T3 sequence (whole entry): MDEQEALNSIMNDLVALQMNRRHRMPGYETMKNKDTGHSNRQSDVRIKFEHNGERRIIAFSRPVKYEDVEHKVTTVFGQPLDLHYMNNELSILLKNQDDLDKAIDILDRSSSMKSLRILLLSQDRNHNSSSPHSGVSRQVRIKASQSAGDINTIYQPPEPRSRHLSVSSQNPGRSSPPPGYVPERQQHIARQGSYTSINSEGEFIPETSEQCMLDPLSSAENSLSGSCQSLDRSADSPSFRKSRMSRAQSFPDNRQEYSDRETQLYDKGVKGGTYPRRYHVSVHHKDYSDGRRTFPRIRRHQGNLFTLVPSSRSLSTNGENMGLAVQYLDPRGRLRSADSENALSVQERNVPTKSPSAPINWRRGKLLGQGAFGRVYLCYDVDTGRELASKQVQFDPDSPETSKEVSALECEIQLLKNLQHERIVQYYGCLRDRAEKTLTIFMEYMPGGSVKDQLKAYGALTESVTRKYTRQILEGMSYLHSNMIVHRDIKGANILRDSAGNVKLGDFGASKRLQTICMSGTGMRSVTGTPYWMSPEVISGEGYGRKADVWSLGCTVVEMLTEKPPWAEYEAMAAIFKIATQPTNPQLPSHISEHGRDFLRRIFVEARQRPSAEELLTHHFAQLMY

[8] = molecular target: T4, Mitogen-activated protein kinase 13 (Homo sapiens) (UniProt O15264); assay: Inhibition of p38 delta Lys2 labeling site in human A-375 cells at 0.05 uM by KiNativ Profiling analysis relative to control
T4 sequence (whole entry): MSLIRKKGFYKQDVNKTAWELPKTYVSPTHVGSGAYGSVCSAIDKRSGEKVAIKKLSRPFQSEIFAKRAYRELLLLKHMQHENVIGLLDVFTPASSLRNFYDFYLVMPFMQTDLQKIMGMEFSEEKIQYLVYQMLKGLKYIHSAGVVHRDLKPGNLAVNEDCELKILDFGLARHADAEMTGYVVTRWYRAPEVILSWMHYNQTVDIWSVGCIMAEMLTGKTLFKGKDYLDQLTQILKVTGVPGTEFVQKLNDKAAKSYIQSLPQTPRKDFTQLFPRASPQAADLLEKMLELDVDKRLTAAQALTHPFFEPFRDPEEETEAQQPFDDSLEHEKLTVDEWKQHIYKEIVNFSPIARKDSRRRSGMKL

T2 sequence (P16591 whole entry, looked up, the tested form may be a part): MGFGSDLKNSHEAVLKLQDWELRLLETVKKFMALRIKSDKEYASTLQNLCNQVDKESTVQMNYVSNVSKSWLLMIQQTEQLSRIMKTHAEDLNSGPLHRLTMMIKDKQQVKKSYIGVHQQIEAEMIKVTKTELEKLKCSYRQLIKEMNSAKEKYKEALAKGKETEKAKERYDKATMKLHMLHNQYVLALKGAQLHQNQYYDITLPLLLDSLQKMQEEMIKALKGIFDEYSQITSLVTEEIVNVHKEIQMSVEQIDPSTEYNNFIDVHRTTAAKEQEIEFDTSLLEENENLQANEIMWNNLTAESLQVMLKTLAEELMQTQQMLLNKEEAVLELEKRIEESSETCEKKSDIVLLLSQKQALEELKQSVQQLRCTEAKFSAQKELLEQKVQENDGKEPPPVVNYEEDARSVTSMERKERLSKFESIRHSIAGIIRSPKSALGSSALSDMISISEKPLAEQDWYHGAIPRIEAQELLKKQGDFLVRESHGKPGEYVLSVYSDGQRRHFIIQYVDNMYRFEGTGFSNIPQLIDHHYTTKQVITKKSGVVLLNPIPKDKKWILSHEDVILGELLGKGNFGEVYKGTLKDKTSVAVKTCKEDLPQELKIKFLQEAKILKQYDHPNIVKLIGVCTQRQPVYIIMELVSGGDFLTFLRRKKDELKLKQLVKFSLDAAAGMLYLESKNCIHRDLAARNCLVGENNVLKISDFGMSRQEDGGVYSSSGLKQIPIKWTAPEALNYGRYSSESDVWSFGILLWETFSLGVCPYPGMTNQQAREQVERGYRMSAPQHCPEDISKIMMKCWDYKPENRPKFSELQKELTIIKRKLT
Sequence of Tyrosine-protein kinase Fyn (Homo sapiens) (P06241 2-537 limits assumed): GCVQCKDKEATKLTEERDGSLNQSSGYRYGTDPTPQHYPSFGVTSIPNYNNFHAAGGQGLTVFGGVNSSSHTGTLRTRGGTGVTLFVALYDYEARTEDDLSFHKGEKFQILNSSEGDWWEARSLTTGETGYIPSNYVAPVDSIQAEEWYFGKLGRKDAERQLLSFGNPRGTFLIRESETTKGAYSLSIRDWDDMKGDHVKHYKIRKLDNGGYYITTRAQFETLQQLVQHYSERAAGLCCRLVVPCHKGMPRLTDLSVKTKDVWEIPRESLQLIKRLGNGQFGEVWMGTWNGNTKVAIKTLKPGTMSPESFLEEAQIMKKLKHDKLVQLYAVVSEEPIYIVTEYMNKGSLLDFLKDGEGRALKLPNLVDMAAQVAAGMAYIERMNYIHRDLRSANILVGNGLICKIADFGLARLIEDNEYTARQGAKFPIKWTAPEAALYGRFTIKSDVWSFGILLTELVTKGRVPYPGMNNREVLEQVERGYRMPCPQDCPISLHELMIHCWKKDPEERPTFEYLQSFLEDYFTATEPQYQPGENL
Sequence of Mitogen-activated protein kinase 8 (P45983 whole entry): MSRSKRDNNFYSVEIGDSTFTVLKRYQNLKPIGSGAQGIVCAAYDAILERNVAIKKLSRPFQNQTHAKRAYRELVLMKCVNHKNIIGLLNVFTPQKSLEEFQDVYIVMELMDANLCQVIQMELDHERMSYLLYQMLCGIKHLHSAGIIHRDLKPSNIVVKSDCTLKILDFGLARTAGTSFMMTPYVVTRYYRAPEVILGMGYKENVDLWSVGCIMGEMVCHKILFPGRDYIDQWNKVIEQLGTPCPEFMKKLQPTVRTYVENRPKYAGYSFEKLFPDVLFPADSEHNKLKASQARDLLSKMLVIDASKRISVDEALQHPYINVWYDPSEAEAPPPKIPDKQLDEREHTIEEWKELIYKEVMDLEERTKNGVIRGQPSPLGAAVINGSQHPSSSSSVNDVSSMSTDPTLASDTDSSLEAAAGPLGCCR
Sequence of Casein kinase II subunit alpha (Homo sapiens) (P68400 whole entry, looked up, the tested form may be a part): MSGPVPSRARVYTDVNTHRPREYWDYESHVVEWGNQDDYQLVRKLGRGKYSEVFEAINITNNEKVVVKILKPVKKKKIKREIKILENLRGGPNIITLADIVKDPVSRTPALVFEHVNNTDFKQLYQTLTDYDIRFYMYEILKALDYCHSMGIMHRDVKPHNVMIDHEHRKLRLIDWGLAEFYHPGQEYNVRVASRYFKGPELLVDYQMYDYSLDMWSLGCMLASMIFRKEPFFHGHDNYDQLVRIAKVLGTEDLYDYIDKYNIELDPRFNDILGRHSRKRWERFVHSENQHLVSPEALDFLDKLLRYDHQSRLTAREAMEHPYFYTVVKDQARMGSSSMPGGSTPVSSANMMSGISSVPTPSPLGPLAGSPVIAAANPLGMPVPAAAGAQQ

SMILES	inhibition [1] [%]	inhibition [2] [%]	inhibition [3] [%]	inhibition [4] [%]	inhibition [5] [%]	inhibition [6] [%]	inhibition [7] [%]	inhibition [8] [%]
CCN1CCN(Cc2ccc(NC(=O)c3ccc(C)c(Oc4ccnc5[nH]ccc45)c3)cc2C(F)(F)F)CC1	90.3	36.5	31.2	88.5	-4.1	64.6	16.7	64.9
CCN1CCN(Cc2ccc(NC(=O)c3ccc(C)c(/C=C/c4cnc5[nH]ccc5c4OC)c3)cc2C(F)(F)F)CC1	76.9	72.6	30.2	23.3	11.4	2.6	31	24.3

— ChEMBL document CHEMBL5696442, “Discovery of type II inhibitors of TGFβ-activated kinase 1 (TAK1) and mitogen-activated protein kinase kinase kinase kinase 2 (MAP4K2)” (J Med Chem, 2015)
